The record followed here is ChEMBL document CHEMBL4513216, “Probing the Open Global Health Chemical Diversity Library for Multistage-Active Starting Points for Next-Generation Antimalarials” (ACS Infect Dis, 2020).

This data set can be described thus: Toxicity liver stage against HepG2, at 10uM. The data set is classed as cell-based. Also on record: test concentration 10 uM, cell line HepG2-A16-CD81EGFP. Particulars: human, HepG2-A16-CD81EGFP cells; read-out: INHIBITION
A digest of the protocol: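 Uninfected HepG2-A16-CD81EGFP cells, 3 × 10^3 per well, 1536-well, plated on prespotted compound at 10 μM final, parasite-free screening media added to match infected plates; puromycin 10 μM positive, DMSO 0.5% negative; run in parallel with 48 h PbLuc assay at 37 °C, 5% CO2; viability by CellTiter-Glo luminescence, normalized to controls.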

For the compound `O=C1[C@H]2CN(S(=O)(=O)c3ccccc3)C[C@H]2CN1Cc1cccnc1`, the cytotoxicity at 10 µM is -0.0837%.
On to `CCc1cccc(NC(=O)CCN2CC=C(c3cnn(C)c3)CC2)c1`, for which the cytotoxicity at 10 µM worked out at 1.2%.
In the case of `Cn1cc(C2CCCN2CC(=O)N(CCC#N)Cc2ccco2)cn1` (stereo unspecified), the cytotoxicity at 10 µM is -6.18%.
For the compound `Cc1cc(C)n(-c2ccc(C(=O)NCC(CO)Cc3ccco3)cc2)n1` (stereo unspecified), the cytotoxicity at 10 µM was 3.62%.
For the compound `CC1CCCN(Cc2c(C3CC3)n(CC(=O)N(C)C)c3ncccc23)C1` (stereo unspecified), the cytotoxicity at 10 µM turned out to be 4.04%.
For `Cc1cnc2[nH]c(C(F)(F)F)c(CN3CCOCC3)c2c1` the value was 11.7%; for `CCC(c1nc(C(C)C)nn1-c1ccccn1)n1cccn1` (stereo unspecified), 5.66%; for `CC(=O)NCCc1cc2nc(-c3ccncc3)ccn2n1`, 2.95%.
For `O=C(N[C@@H]1CN(Cc2cccs2)[C@@H]2CCCO[C@@H]21)c1cscn1` the value was -4.6%; for `Cc1nnc2n1CCN(Cc1csc(Cc3ccccc3)n1)C2`, -9.41%.
For `CNc1cc(C)nc(N2C[C@H](C3CC3)[C@@H](N)C2)n1` the value was -4.7%.
In the case of `CCc1nc(CN(C)CC(c2cccs2)N2CCOCC2)no1` (stereo unspecified), the cytotoxicity at 10 µM was -2.36%.
As to `COc1ccc(CCNC(=O)NC2CC(=O)N(c3ccccc3)C2)cc1` (stereo unspecified), the cytotoxicity at 10 µM was -48%.
For `CSc1ccc(C)c(C(=O)Nc2c(C(N)=O)n[nH]c2C)c1` the value was 3.36%; for `Cc1cccc(C(C(=O)NCc2csc(-c3ncccn3)n2)N(C)C)c1` (stereo unspecified), 2.14%; for `CN(C)C(=O)N1C[C@@H](C(=O)NCc2ccco2)C[C@H]2OCC[C@H]21`, 2.57%.
Turning to `Cc1ccc(Oc2ncccc2CNC2CCSCC2)cn1`, the cytotoxicity at 10 µM is -8.22%.
For `Cc1nc(C)n(C2CCCN(C(=O)c3c(C)nn4cccnc34)C2)n1` (stereo unspecified), the cytotoxicity at 10 µM is -29.2%.
As for `Cc1ncsc1CN(C)Cc1cc2c(cc1OC(F)F)OCO2`, the cytotoxicity at 10 µM is 6.22%.
In the case of `N#CCCN(Cc1cccnc1)C(=O)c1ccc(OCC2CC2)cc1`, the cytotoxicity at 10 µM was -8.17%.
`Cc1nc(CN(C)C(=O)CNC(=O)c2ccc(C#N)cc2)cs1`: the cytotoxicity at 10 µM turned out to be 12.5%.
With `COc1cccc(CNC(=O)c2nc3c(o2)CN(S(C)(=O)=O)C3)c1`, the cytotoxicity at 10 µM turned out to be 8.65%.
In the case of `Cc1sc(C(=O)NS(C)(=O)=O)cc1-c1ccc(F)cc1`, the cytotoxicity at 10 µM was 2.53%.
For `O=C(NCc1ccc(Cl)s1)c1ccc(N2CCOC2=O)cc1` the value was 21.1%.
For `CCC(CC)C(CNC(=O)Nc1cc(C)nn1C)N1CCOCC1` (stereo unspecified) the value was 1.74%.
For the compound `CCc1cc(C(F)(F)F)n2nc(C3CCCN3C3CCSCC3)cc2n1` (stereo unspecified), the cytotoxicity at 10 µM was 3.81%.
Regarding `CC(C)(C)c1n[nH]c(C2CN(CCc3cccs3)CCO2)n1` (stereo unspecified), the cytotoxicity at 10 µM is -7.36%.
For `Cn1cc(CN2C[C@@H]3CN(Cc4ccoc4)CCO[C@@H]3C2)cn1` the value was 6.97%.
For `O=C(NCCc1ccccc1)c1cccc(S(=O)(=O)NC2CCOC2)c1` (stereo unspecified) the value was 3.52%.
For `CNc1nc2cn(CCc3ccc(C)cc3)c(=O)c-2c[nH]1` the value was 6.36%; for `Cn1ccnc1CN1CCOCC(Cc2ccccn2)C1` (stereo unspecified), 7.17%; for `CC(=O)Nc1cccc2c1ccn2CC(=O)Nc1ncc[nH]1`, 5.83%.
`CCn1cc2c(n1)CN(CC1CC1)CC2COCC1CC1` (stereo unspecified): the cytotoxicity at 10 µM was -1.26%.
For `CNC(=O)c1cccnc1NCc1ccc(Cn2ccnc2)cc1` the value was 90.3%; for `CN1CCN(CC2CCN(C(=O)CCC3CCCCC3)CC2)CC1`, -3.68%.
Consider `CN1CC(C(=O)NCc2cccnc2OCC(F)(F)F)CC1=O` (stereo unspecified), for which the cytotoxicity at 10 µM was -6.6%.
On to `O=c1[nH]c(CN2CCCC(Cn3cncn3)C2)nc2ccccc12` (stereo unspecified), for which the cytotoxicity at 10 µM is -12.4%.
For `CC(c1cccc(-c2ncccc2C#N)c1)N(C)C` (stereo unspecified), the cytotoxicity at 10 µM was -5.4%.
For `Cc1cc(N(C)C)nc(C2CCCN2)n1` (stereo unspecified) the value was -11.1%.
In the case of `NC(=O)[C@@H]1CCCN1C(=O)c1csc(-c2ccc(C(F)(F)F)cc2)n1`, the cytotoxicity at 10 µM is -2%.
As to `CN1CC(=O)N(c2cccnc2)CC12CCN(C(=O)c1cccnc1)C2` (stereo unspecified), the cytotoxicity at 10 µM turned out to be 2.25%.
For `CN(CCC(F)(F)F)c1nc2ccccc2c(=O)[nH]1` the value was -5.11%.
For `N#Cc1cccc(S(=O)(=O)NC(=O)c2csc(-c3ccco3)n2)c1`, the cytotoxicity at 10 µM was found to be 4.34%.
Regarding `COCCN(Cc1coc(-c2ccc(OC)cc2)n1)C1CC1`, the cytotoxicity at 10 µM is 2.1%.
Regarding `CN1CCN(c2ccc(F)cc2NC(=O)NCc2ccon2)CC1`, the cytotoxicity at 10 µM was -6.84%.
Consider `Cc1cc(C)nc(Nc2nccnc2C2CCCN(C(CO)CO)C2)n1` (stereo unspecified), for which the cytotoxicity at 10 µM amounted to 0.216%.
As for `COc1ccc(-c2cn([C@H](CO)CC(C)C)nn2)cn1`, the cytotoxicity at 10 µM was -2.03%.
For the compound `N#Cc1csc(CNCCOc2ccccc2)c1`, the cytotoxicity at 10 µM stood at 8.35%.
As for `Cc1ccc(CN2Cc3nnn(C)c3C(COCC(=O)N(C)C)C2)s1` (stereo unspecified), the cytotoxicity at 10 µM was determined as 10.1%.
`COCc1ccc(CN2CCC(O)(Cn3ccc4ncccc43)CC2)o1`: the cytotoxicity at 10 µM was determined as 4.45%.
For `CC(C)c1nccc(CN(C)Cc2cnn(-c3ccccc3)c2)n1`, the cytotoxicity at 10 µM came to 6.66%.
Turning to `COC(=O)CCN1CCC(NC(=O)OC(C)(C)C)CC1`, the cytotoxicity at 10 µM was 14.7%.
On to `CCCC1CN(CC(C)C)C(=O)c2cccnc2O1` (stereo unspecified), for which the cytotoxicity at 10 µM was 3.04%.
For the compound `CC(=O)NC(CC(=O)Nc1ccc(C)cn1)c1ccccc1` (stereo unspecified), the cytotoxicity at 10 µM was -12.5%.
As to `COCC(=O)N1CCC2(CC1)CN(c1ccccn1)CCO2`, the cytotoxicity at 10 µM was -71.2%.
Take `CC(C)c1nnc(NC(=O)NCc2ccnc(N(C)C)c2)s1`: the cytotoxicity at 10 µM is 7.29%.
For `O=C(CCc1nccs1)N1CCC(C(=O)O)(c2ccccc2)CC1`, the cytotoxicity at 10 µM was found to be 1.75%.
For `c1ccc(-n2cc(CNCC3CCCN3c3cccnn3)cn2)cc1` (stereo unspecified), the cytotoxicity at 10 µM is -8.85%.
`O=C(Nc1ccccc1)c1ccc2c(c1)C1(CCCCC1)CN2`: the cytotoxicity at 10 µM is -31.5%.
Consider `COC(=O)c1cccc(C(=O)N(CCC#N)CC(C)(C)C)c1`, for which the cytotoxicity at 10 µM is 7.72%.
With `Cc1cc(OCC(N)=O)ccc1NC(=O)C(C)Cc1ccccc1F` (stereo unspecified), the cytotoxicity at 10 µM is -0.0944%.
For `Cc1nc(=O)c(CC(=O)N2C[C@H]3CC[C@@H](C2)N(CC2CCC2)C3)c(C)[nH]1` the value was 9.6%.
Take `CS(=O)(=O)N1CCC(Oc2ccc(C#N)cc2)CC1`: the cytotoxicity at 10 µM was -8.97%.
As for `O=c1c(NCCO)c(N2CCN(c3ccccc3)CC2)c1=O`, the cytotoxicity at 10 µM was -6.95%.
With `Cc1cccc(CO[C@H]2CN(c3nnc(C)s3)[C@@H]3CCCO[C@H]23)n1`, the cytotoxicity at 10 µM stood at 4.47%.
With `COc1cccc2c1CCC2NC(=O)NCc1csc(N(C)C)n1` (stereo unspecified), the cytotoxicity at 10 µM was -1.37%.
As to `CNC(=O)CN1CCC(NC(=O)Cn2cc(C)c3ccccc32)CC1`, the cytotoxicity at 10 µM was -4.65%.
For `Cc1ncc(CNC(=O)N(CCCO)C2CCc3ccccc32)s1` (stereo unspecified) the value was -12.9%.
As to `CCCc1nc(CN2CCCC2Cn2cncn2)cs1` (stereo unspecified), the cytotoxicity at 10 µM is -9.39%.
With `O=C(c1ncccn1)N1C[C@@H]2CC[C@H](Oc3cccc(F)c3)[C@@H]2C1`, the cytotoxicity at 10 µM is -27.5%.
Turning to `CC(NC(=O)c1cccs1)C(=O)NCc1ccccc1CN1CCCC1` (stereo unspecified), the cytotoxicity at 10 µM was -14.2%.
For `CC(C)(NS(C)(=O)=O)c1nc(-c2ccc(F)cc2Cl)no1` the value was 4.98%.
As for `O=C1[C@H]2CN(Cc3ccoc3)C[C@H]2CN1Cc1ccncc1`, the cytotoxicity at 10 µM is -14.1%.
As to `Cc1nccn1Cc1nnc(C2CCCN(c3ncccc3F)C2)n1C` (stereo unspecified), the cytotoxicity at 10 µM was -4.93%.
As to `CCn1cnnc1CNC(=O)c1ccc(Cl)cc1F`, the cytotoxicity at 10 µM is -0.457%.
Turning to `Fc1cccc(-c2nccnc2C2CCCNC2)c1` (stereo unspecified), the cytotoxicity at 10 µM was -16.5%.
On to `CC(C)C(c1cccnc1)N(C)C(=O)Cc1ccc(O)cc1` (stereo unspecified), for which the cytotoxicity at 10 µM is -1.03%.
Take `CCC(CC)CN1CCC2(CCC(=O)N2OCc2ccccc2F)CC1`: the cytotoxicity at 10 µM was 6.69%.
Turning to `O=C(c1ccsc1)N1CCc2c(CNc3nccs3)n[nH]c2C1`, the cytotoxicity at 10 µM was found to be 10.9%.
Take `COc1ccc(NCc2ccccc2N2CCN(C(C)=O)CC2)cn1`: the cytotoxicity at 10 µM is 1.85%.
Regarding `CCc1nc(CN2CCN(C(=O)N3CCCCC3)CC2)cs1`, the cytotoxicity at 10 µM was -16%.
Consider `CCCNC(=O)c1cc2c(nc1O)CCC(C)C2` (stereo unspecified), for which the cytotoxicity at 10 µM was 0.717%.
With `Cn1nc2c(cc1=O)CN(Cc1nnc(-c3ccc(F)cc3)o1)CC2`, the cytotoxicity at 10 µM is -9.47%.
Regarding `Cc1ccc(CN(Cc2ccncc2)C2CC(C)(C)NC(C)(C)C2)o1`, the cytotoxicity at 10 µM is -12.3%.
On to `CN1CCCC1c1cncc(C(=O)NCc2ccccc2)n1` (stereo unspecified), for which the cytotoxicity at 10 µM was -1.67%.
For `CCS(=O)(=O)N1CCC2(CC1)COC(COc1cccnc1)C2` (stereo unspecified), the cytotoxicity at 10 µM turned out to be 10.6%.
`CN(C)S(=O)(=O)c1ccc(-c2nc(C#N)c(NC3CCCCC3)o2)o1`: the cytotoxicity at 10 µM was -16%.
Take `c1cncc(CN2CCC(c3n[nH]c(C4CC4)n3)CC2)c1`: the cytotoxicity at 10 µM is 4.99%.
In the case of `CCn1nc(C)c2nc(C(C)C)nc(NCC(C)C)c21`, the cytotoxicity at 10 µM was determined as 15.5%.
For `CN(CCn1ccc2ccccc21)C(=O)Cc1nnn[nH]1`, the cytotoxicity at 10 µM is -8.93%.
For `O=C(Cc1cccs1)NC1CCN(c2cccc(F)c2)CC1`, the cytotoxicity at 10 µM is -24.2%.
As to `CC(C)c1nnc2n1CCN(CC(=O)N1CCc3ccccc3C1)C2`, the cytotoxicity at 10 µM was -5.92%.
With `CCNC(=O)NC[C@H]1Cn2c(-c3ccccc3)cnc2CO1`, the cytotoxicity at 10 µM was -2.12%.
`CSc1ncc(C(=O)N2C[C@@H]3CC[C@H]2CN(Cc2ccccc2)C3)cn1`: the cytotoxicity at 10 µM is -7.49%.
For `CCN(c1ccc(C(=O)N2CCCC2)cc1)S(=O)(=O)CC` the value was -9.75%; for `CC(C)c1nc2oc(C(=O)N3CCOCC3)c(N)c2c2c1CCCC2`, -3.71%.
